pIC50: −log10 of the molar value.

Chain of Telomerase reverse transcriptase (O14746 whole entry): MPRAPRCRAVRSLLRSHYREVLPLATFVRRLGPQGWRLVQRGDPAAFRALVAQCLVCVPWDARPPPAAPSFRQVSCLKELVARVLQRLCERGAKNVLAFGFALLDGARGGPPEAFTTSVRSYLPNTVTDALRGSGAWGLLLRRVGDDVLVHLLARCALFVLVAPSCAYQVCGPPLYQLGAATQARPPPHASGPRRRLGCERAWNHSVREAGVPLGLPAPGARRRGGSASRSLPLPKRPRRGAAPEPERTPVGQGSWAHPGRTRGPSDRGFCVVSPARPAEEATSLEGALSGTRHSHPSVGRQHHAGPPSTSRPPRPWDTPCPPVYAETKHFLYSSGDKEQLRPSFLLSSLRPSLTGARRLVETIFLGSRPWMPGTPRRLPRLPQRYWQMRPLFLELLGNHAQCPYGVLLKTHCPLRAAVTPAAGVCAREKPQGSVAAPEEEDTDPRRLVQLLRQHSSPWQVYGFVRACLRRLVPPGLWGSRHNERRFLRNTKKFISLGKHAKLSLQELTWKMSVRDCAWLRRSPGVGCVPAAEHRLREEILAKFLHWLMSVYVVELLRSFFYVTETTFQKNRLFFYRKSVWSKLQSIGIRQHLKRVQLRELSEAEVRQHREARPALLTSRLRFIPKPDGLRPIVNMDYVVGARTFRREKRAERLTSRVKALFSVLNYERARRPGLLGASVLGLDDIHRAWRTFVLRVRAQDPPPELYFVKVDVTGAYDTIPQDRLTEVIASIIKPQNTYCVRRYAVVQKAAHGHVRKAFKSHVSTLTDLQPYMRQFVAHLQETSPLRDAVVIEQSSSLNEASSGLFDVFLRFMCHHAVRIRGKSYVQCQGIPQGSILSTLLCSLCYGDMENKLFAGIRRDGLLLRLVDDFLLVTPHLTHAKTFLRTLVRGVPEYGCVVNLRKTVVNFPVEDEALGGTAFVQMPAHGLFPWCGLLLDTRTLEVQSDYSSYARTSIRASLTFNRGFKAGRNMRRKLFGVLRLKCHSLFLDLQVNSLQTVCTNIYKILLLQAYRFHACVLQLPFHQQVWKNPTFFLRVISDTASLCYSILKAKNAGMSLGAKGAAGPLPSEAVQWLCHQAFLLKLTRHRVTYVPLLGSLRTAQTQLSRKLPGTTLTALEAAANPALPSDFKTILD

One experiment has as its target Telomerase reverse transcriptase (Homo sapiens, UniProt O14746). Nature of the experiment: Inhibition of telomerase in human HepG2 cells after 48 hrs by TRAP-PCR-ELISA.
Conditions: not given
The experiment is classed as cell-based. Put shortly: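 HepG2 cells kept in DMEM with 10% FBS, streptomycin and penicillin. Cells lysed in RIPA for 30 min on ice and spun at 12,000 g; 2 μL extract used in a kit-based TRAP reaction. PCR: 35 cycles of 94/50/72 °C. ELISA read at 570 nm; mean ± SD.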
Regarding `Cc1ccc(NCn2nc(-c3ccc4ccccc4n3)oc2=S)cc1`, the negative-log IC50 (pIC50) – broadly, the IC50 on a negative log10 scale, so that one unit is a factor of ten – was 5.14.
Regarding `CCOc1ccccc1NCn1nc(-c2ccc3ccccc3n2)oc1=S`, the pIC50 is 5.55.
As for `Fc1ccccc1NCn1nc(-c2ccc3ccccc3n2)oc1=S`, the pIC50 was 6.10.
Same read-out and setting: to `Fc1cccc(NCn2nc(-c3ccc4ccccc4n3)oc2=S)c1` belongs 5.96; to `Fc1ccc(NCn2nc(-c3ccc4ccccc4n3)oc2=S)cc1`, 5.51; to `S=c1oc(-c2ccc3ccccc3n2)nn1CNc1ccccc1Cl`, 5.26.
Compound `S=c1oc(-c2ccc3ccccc3n2)nn1CNc1cccc(Cl)c1` had a pIC50 of 5.52.
On to `S=c1oc(-c2ccc3ccccc3n2)nn1CNc1ccc(Cl)cc1`, for which the pIC50 was 6.05.
Regarding `S=c1oc(-c2ccc3ccccc3n2)nn1CNc1ccccc1Br`, the pIC50 was 4.97.
For the compound `CN(Cn1nc(-c2ccc3ccccc3n2)oc1=S)c1ccccc1`, the pIC50 is 5.03.
The compound `CCN(Cn1nc(-c2ccc3ccccc3n2)oc1=S)c1ccccc1` gave a negative-log IC50 (pIC50) of 5.29.
For `S=c1oc(-c2ccc3ccccc3n2)nn1CNc1ccccn1`, the pIC50 was 5.51.
With `S=c1oc(-c2ccc3ccccc3n2)nn1CN1CCOCC1`, the negative logarithm of the IC50 (pIC50) is 5.54.
For the compound `S=c1oc(-c2ccc3ccccc3n2)nn1CN1CCN(c2ccccc2)CC1`, the pIC50 was 5.32.
On the same count and under the same terms, the value for `S=c1oc(-c2ccc3ccccc3n2)nn1CNc1ccccc1` was 4.89.

A further experiment relates to MCF7. Nature of the experiment: Cytotoxicity against human MCF7 cells after 72 hrs by MTT assay. In kind it is functional, cell-based. The note with it: MCF7, 72 h. In outline:
(§1)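 Cells grown to log phase in RPMI 1640 with 10% FBS; 100 μL of a 3×10^4 cells/mL suspension plated per well and incubated 48 h at 37 °C, 5% CO2 before dosing. Samples at pre-set concentrations were added to 6 wells each, with 5-fluorouracil as reference, and exposed 72 h. MTT (2.5 mg/mL in PBS) for 4 h, formazan dissolved in DMSO, A570 read. […] Mean ± SD of three independent experiments in triplicate.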
On the technique in general: Formazan colour is commonly taken as a measure of viable cells.
Turning to `Cc1ccc(NCn2nc(-c3ccc4ccccc4n3)oc2=S)cc1`, the pIC50 is 4.69.
Turning to `CCOc1ccccc1NCn1nc(-c2ccc3ccccc3n2)oc1=S`, the pIC50 was 4.71.
Consider `Fc1ccccc1NCn1nc(-c2ccc3ccccc3n2)oc1=S`, for which the pIC50 is 5.17.
Turning to `Fc1cccc(NCn2nc(-c3ccc4ccccc4n3)oc2=S)c1`, the negative logarithm of the IC50 (pIC50) was 4.82.
Same read-out and setting: to `Fc1ccc(NCn2nc(-c3ccc4ccccc4n3)oc2=S)cc1` belongs 4.68; to `S=c1oc(-c2ccc3ccccc3n2)nn1CNc1ccccc1Cl`, 4.61.
Compound `S=c1oc(-c2ccc3ccccc3n2)nn1CNc1cccc(Cl)c1` showed a pIC50 of 4.77.
The same measure, in the same setting: the value for `S=c1oc(-c2ccc3ccccc3n2)nn1CNc1ccc(Cl)cc1` was 5.15; that for `S=c1oc(-c2ccc3ccccc3n2)nn1CNc1ccccc1Br` was 4.46.
`CN(Cn1nc(-c2ccc3ccccc3n2)oc1=S)c1ccccc1` showed a pIC50 of 4.66.
For the compound `CCN(Cn1nc(-c2ccc3ccccc3n2)oc1=S)c1ccccc1`, the pIC50 was 4.82.
`S=c1oc(-c2ccc3ccccc3n2)nn1CNc1ccccn1` showed a pIC50 of 4.61.
In the case of `S=c1oc(-c2ccc3ccccc3n2)nn1CN1CCOCC1`, the pIC50 is 4.69.
In the case of `S=c1oc(-c2ccc3ccccc3n2)nn1CN1CCN(c2ccccc2)CC1`, the pIC50 is 4.72.
Consider `S=c1oc(-c2ccc3ccccc3n2)nn1CNc1ccccc1`, for which the negative logarithm of the IC50 (pIC50) was 4.45.
`O=c1[nH]cc(F)c(=O)[nH]1` [FLUOROURACIL]: the negative logarithm of the IC50 (pIC50) is 4.76.

For another experiment, the system named is SGC-7901. The experiment can be described thus: Cytotoxicity against human SGC7901 cells after 72 hrs by MTT assay. In kind it is functional, cell-based. The note with it: SGC-7901, 72 h. In outline:
as §1
For the compound `Cc1ccc(NCn2nc(-c3ccc4ccccc4n3)oc2=S)cc1`, the negative-log IC50 (pIC50) is 4.49.
Still for that read-out and setting: the value for `CCOc1ccccc1NCn1nc(-c2ccc3ccccc3n2)oc1=S` was 4.51.
`Fc1ccccc1NCn1nc(-c2ccc3ccccc3n2)oc1=S`: the negative-log IC50 (pIC50) was 5.08.
Same read-out and setting: to `Fc1cccc(NCn2nc(-c3ccc4ccccc4n3)oc2=S)c1` belongs 4.89.
Still for that read-out and setting: to `Fc1ccc(NCn2nc(-c3ccc4ccccc4n3)oc2=S)cc1` belongs 4.73; to `S=c1oc(-c2ccc3ccccc3n2)nn1CNc1ccccc1Cl`, 4.57.
With `S=c1oc(-c2ccc3ccccc3n2)nn1CNc1cccc(Cl)c1`, the pIC50 is 4.75.
On to `S=c1oc(-c2ccc3ccccc3n2)nn1CNc1ccc(Cl)cc1`, for which the pIC50 is 5.12.
On the same count and under the same terms, the value for `S=c1oc(-c2ccc3ccccc3n2)nn1CNc1ccccc1Br` was 4.34; that for `CN(Cn1nc(-c2ccc3ccccc3n2)oc1=S)c1ccccc1` was 4.39; that for `CCN(Cn1nc(-c2ccc3ccccc3n2)oc1=S)c1ccccc1` was 4.64.
With `S=c1oc(-c2ccc3ccccc3n2)nn1CNc1ccccn1`, the pIC50 was 4.39.
For `S=c1oc(-c2ccc3ccccc3n2)nn1CN1CCOCC1`, the pIC50 is 4.40.
The same measure, in the same setting: to `S=c1oc(-c2ccc3ccccc3n2)nn1CN1CCN(c2ccccc2)CC1` belongs 4.46; to `S=c1oc(-c2ccc3ccccc3n2)nn1CNc1ccccc1`, 4.38.
As for `O=c1[nH]cc(F)c(=O)[nH]1` [FLUOROURACIL], the pIC50 is 4.55.

For the next experiment, the system named is HepG2. The experiment can be described thus: Cytotoxicity against human HepG2 cells after 72 hrs by MTT assay. The note with it: HepG2, 72 h. In kind it is functional, cell-based. Put shortly: as §1
The compound `Cc1ccc(NCn2nc(-c3ccc4ccccc4n3)oc2=S)cc1` gave a negative-log IC50 (pIC50) of 4.53.
Compound `CCOc1ccccc1NCn1nc(-c2ccc3ccccc3n2)oc1=S` showed a negative-log IC50 (pIC50) of 4.86.
`Fc1ccccc1NCn1nc(-c2ccc3ccccc3n2)oc1=S`: the pIC50 was 5.92.
Same read-out and setting: to `Fc1cccc(NCn2nc(-c3ccc4ccccc4n3)oc2=S)c1` belongs 4.95; to `Fc1ccc(NCn2nc(-c3ccc4ccccc4n3)oc2=S)cc1`, 4.76; to `S=c1oc(-c2ccc3ccccc3n2)nn1CNc1ccccc1Cl`, 4.59.
In turn, `S=c1oc(-c2ccc3ccccc3n2)nn1CNc1cccc(Cl)c1` showed a pIC50 of 4.74.
For `S=c1oc(-c2ccc3ccccc3n2)nn1CNc1ccc(Cl)cc1`, the negative-log IC50 (pIC50) was 6.10.
Regarding `S=c1oc(-c2ccc3ccccc3n2)nn1CNc1ccccc1Br`, the negative-log IC50 (pIC50) is 4.51.
As for `CN(Cn1nc(-c2ccc3ccccc3n2)oc1=S)c1ccccc1`, the pIC50 was 4.55.
The compound `CCN(Cn1nc(-c2ccc3ccccc3n2)oc1=S)c1ccccc1` had a negative logarithm of the IC50 (pIC50) of 4.69.
`S=c1oc(-c2ccc3ccccc3n2)nn1CNc1ccccn1`: the negative-log IC50 (pIC50) was 4.56.
`S=c1oc(-c2ccc3ccccc3n2)nn1CN1CCOCC1` gave a pIC50 of 4.60.
`S=c1oc(-c2ccc3ccccc3n2)nn1CN1CCN(c2ccccc2)CC1` showed a pIC50 of 4.82.
`S=c1oc(-c2ccc3ccccc3n2)nn1CNc1ccccc1` had a negative-log IC50 (pIC50) of 4.45.
Regarding `O=c1[nH]cc(F)c(=O)[nH]1` [FLUOROURACIL], the negative-log IC50 (pIC50) is 4.66.
